The source of these data is ChEMBL document CHEMBL1921714, “Discovery of aminobenzyloxyarylamides as κ opioid receptor selective antagonists: application to preclinical development of a κ opioid receptor antagonist receptor occupancy tracer” (J Med Chem, 2011).

The target of assay [1] is T1, Kappa-type opioid receptor (Homo sapiens, UniProt P41145). Put plainly: Displacement of [3H]diprenorphine from human opioid kappa receptor expressed in CHO cells after 120 mins by scintillation counting. The class given is cell-based. The method, boiled down: (§1)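 11-point curves, 0.01 nM–1 μM final. 120 min at 22 °C, then filtration and scintillation counting. Nonspecific binding set by 10 μM naltrexone. Four-parameter IC50; Ki by Cheng–Prusoff.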

The target of assay [2] is T2, Delta-type opioid receptor (Homo sapiens, UniProt P41143). Description: Displacement of [3H]diprenorphine from human opioid delta receptor expressed in HEK293 cells after 120 mins by scintillation counting. Format: cell-based. The method, boiled down:
as §1
(In general: In a radioligand displacement assay an active substance lowers the binding of a labelled ligand.)

The target in assay [3] is T1, Kappa-type opioid receptor. Description: Antagonist activity at human opioid kappa receptor expressed in CHO cells assessed as inhibition of U69593-induced [35S]GTP-gamma-S binding after 4 hrs by scintillation counting. The class given is functional, cell-based. (In general: GTPγS is a poorly hydrolysed GTP analogue; its binding reports G protein activation.)
Assay [4] addresses T3, Mu-type opioid receptor (Homo sapiens, UniProt P35372). Description: Antagonist activity at human opioid mu receptor expressed in CHO cells assessed as inhibition of DAMGO-induced [35S]GTP-gamma-S binding after 4 hrs by scintillation counting. Format: functional, cell-based.
Assay [5] deals with T2, Delta-type opioid receptor. Put plainly: Agonist activity at human opioid delta receptor expressed in HEK293 cells assessed as stimulation of [35S]-GTPgammaS binding at 10 uM. Format: functional, cell-based. The method, boiled down:
(§2)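 Agonist mode: membranes from CHO (κ, μ) or HEK293 (δ) cells expressing cloned human receptors, no agonist added, tested at up to 10 μM. [35S]GTP-γ-S (0.5 nM final) binding in HEPES pH 7.4, MgCl2, NaCl, EDTA, DTT, 200 μM GDP. Read by WGA SPA beads after 2 h (δ) or 4 h (κ, μ) at room temperature, then 4 °C overnight.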

Assay [6] deals with CHO. Put plainly: Selectivity ratio of Ki for human opioid mu receptor expressed in CHO cells to Ki for human opioid kappa receptor expressed in CHO cells. Format: cell-based.
Assay [7] has as its system CHO. Description: Selectivity ratio of Kb for human opioid mu receptor expressed in CHO cells to Kb for human opioid kappa receptor expressed in CHO cells. The class given is cell-based. The method, boiled down: (§3)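 Kb ratios from antagonist [35S]GTP-γ-S SPA on CHO (κ, μ) or HEK293 (δ) membranes. Agonists at about 80% maximal: U69,593 300 nM (κ), DAMGO 1 μM (μ), DPDPE 30 nM (δ). 11-point curves, top 1 or 10 μM. Nonspecific binding: NorBNI, naltrexone or naltriben, each 10 μM. Kb = IC50/(1+D/EC50); geometric means with SEM.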

Assay [8] deals with HEK293. Put plainly: Selectivity ratio of Kb for human opioid delta receptor expressed in HEK293 cells to Kb for human opioid kappa receptor expressed in CHO cells. Format: cell-based. Summed up:
as §3

Assay [9] deals with T1, Kappa-type opioid receptor. Put plainly: Agonist activity at human opioid kappa receptor expressed in CHO cells assessed as stimulation of [35S]-GTPgammaS binding at 10 uM. Format: functional, cell-based. Summed up:
as §2

In assay [10] the target is T3, Mu-type opioid receptor. Description: Displacement of [3H]diprenorphine from human opioid mu receptor expressed in CHO cells after 120 mins by scintillation counting. The class given is cell-based. Summed up: as §1
The target in assay [11] is T3, Mu-type opioid receptor. Description: Agonist activity at human opioid mu receptor expressed in CHO cells assessed as stimulation of [35S]-GTPgammaS binding at 10 uM. The class given is functional, cell-based. The method, boiled down:
as §2

The target of assay [12] is T2, Delta-type opioid receptor. Put plainly: Antagonist activity at human opioid delta receptor expressed in HEK293 cells assessed as inhibition of DPDPE-induced [35S]GTP-gamma-S binding after 4 hrs by scintillation counting. The class given is functional, cell-based.
The test system of assay [13] is HEK293. Put plainly: Selectivity ratio of Ki for human opioid delta receptor expressed in HEK293 cells to Ki for human opioid kappa receptor expressed in CHO cells. The class given is cell-based.

A word on the Ki: it is a dissociation constant, usually derived from enzyme kinetics or from competition with a known ligand. High values mean lower affinity, low ones higher affinity. A word on the Kb: it is the affinity of an antagonist, worked out from how it opposes an agonist.

Calls of active or inactive are those of the source. The calls are words filed in the database; no cut-off is given here. A value given as a limit tells only on which side of the number the result lay.

T1 sequence (P41145 whole entry): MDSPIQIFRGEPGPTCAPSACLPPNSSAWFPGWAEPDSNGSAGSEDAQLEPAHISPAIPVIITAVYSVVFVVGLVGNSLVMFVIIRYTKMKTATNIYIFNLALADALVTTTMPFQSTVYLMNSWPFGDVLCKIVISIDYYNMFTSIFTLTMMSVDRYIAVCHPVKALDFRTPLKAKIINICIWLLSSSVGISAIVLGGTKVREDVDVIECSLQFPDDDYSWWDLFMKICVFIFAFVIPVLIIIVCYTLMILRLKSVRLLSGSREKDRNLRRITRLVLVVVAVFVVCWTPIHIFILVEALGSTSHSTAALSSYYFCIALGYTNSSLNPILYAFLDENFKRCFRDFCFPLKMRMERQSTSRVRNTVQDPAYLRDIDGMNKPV
T3 sequence (P35372 whole entry): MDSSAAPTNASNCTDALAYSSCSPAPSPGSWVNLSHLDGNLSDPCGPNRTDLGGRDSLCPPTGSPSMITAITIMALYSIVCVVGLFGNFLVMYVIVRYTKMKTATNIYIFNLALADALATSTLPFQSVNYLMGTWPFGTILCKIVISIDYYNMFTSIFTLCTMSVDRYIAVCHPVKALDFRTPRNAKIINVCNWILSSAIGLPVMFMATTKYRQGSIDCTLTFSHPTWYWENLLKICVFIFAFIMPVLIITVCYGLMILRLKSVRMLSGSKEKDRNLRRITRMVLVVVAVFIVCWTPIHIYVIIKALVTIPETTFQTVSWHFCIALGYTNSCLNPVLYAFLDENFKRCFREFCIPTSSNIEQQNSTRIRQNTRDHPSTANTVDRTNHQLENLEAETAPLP
T2 sequence (P41143 whole entry): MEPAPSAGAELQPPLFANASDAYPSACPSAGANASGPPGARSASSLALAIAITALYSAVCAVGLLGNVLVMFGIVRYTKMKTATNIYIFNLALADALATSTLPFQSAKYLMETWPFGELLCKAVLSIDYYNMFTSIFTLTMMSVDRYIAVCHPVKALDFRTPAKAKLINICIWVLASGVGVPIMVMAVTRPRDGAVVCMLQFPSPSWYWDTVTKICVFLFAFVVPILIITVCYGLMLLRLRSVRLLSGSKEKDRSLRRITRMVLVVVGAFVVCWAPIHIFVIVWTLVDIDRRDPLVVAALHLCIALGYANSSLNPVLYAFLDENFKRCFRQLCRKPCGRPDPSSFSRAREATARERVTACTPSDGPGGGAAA

Consider `NC(=O)c1ccc(Oc2ccc(CNCc3ccccc3)cc2)nc1`, for which the Ki in assay [1] was 0.00178 µM; in [2] it was 0.0276 µM; on Mu-type opioid receptor [10], 0.00243 µM. Besides, the Kb in [3] is 0.00433 µM; at Mu-type opioid receptor [4] it was 0.0038 µM; in [12] it was 0.0603 µM. The result (in assay [5]; in assay [9]; on Mu-type opioid receptor [11]) was inactive. For the same molecule, the Ratio Ki with CHO [6] was found to be 1; with HEK293 [13] it was 16. In addition, the results for the Ratio with CHO [7] and in the assay with HEK293 [8] were 1 and 14, respectively.

Take `NC(=O)c1ccc(Oc2ccc(CN3CCCC3c3cccc(F)c3)cc2)c(F)c1` (racemic): the Ki in assay [1] is 0.000617 µM; in [2], 0.187 µM; on Mu-type opioid receptor [10], 0.0411 µM. The Kb worked out at 0.00352 µM in assay [3], 0.0635 µM at Mu-type opioid receptor [4] and 0.525 µM in assay [12]. Besides, the result (in assay [5]; in assay [9]; at Mu-type opioid receptor [11]) was inactive. In addition, the Ratio Ki with CHO [6] was 67; in the assay on HEK293 [13], 303. For the same molecule, the Ratio was 18 in the assay on CHO [7] and 149 in the assay with HEK293 [8].

As to `CC1(C)CN(Cc2ccc(Oc3ccc(C(N)=O)cn3)cc2)C1c1ccccc1` (racemic), the Ki was 0.00141 µM in [1], > 0.5 µM in [2] and 0.0527 µM at Mu-type opioid receptor [10]. Also, the result (in assay [5]; in assay [9]; on Mu-type opioid receptor [11]) was inactive.

Regarding `CC1(C)CN(Cc2ccc(Oc3ccc(C(N)=O)cn3)cc2)[C@H]1c1ccccc1`, the Ki in assay [1] is 0.0267 µM; in [2], > 0.5 µM; on Mu-type opioid receptor [10], 0.107 µM. Further, the Kb in [3] is 0.0152 µM; at Mu-type opioid receptor [4], 0.0438 µM; in assay [12], > 1 µM. Also, the result (in assay [5]; in [9]; at Mu-type opioid receptor [11]) was inactive. Further, the Ratio was 3 in the assay on CHO [7] and > 65 in the assay with HEK293 [8].

`NC(=O)c1ccc(Oc2ccc(CN3CCCC3c3cccnc3)cc2)c(Cl)c1` (racemic): the Ki in assay [1] was found to be 0.000622 µM; in assay [2], 0.251 µM; at Mu-type opioid receptor [10] it was 0.0315 µM. Further, the outcome (in assay [5]; in assay [9]; at Mu-type opioid receptor [11]) was inactive. Besides, the Ratio Ki in the assay on CHO [6] amounted to 51; with HEK293 [13], 404.

As to `Oc1ccc2c3c1O[C@H]1c4[nH]c5c(c4C[C@@]4(O)[C@@H](C2)N(CC2CC2)CC[C@]314)C[C@@]1(O)[C@H]2Cc3ccc(O)c4c3[C@@]1(CCN2CC1CC1)[C@H]5O4`, the outcome (in assay [5]; in assay [9]; at Mu-type opioid receptor [11]) was inactive.

In the case of `Cc1cc(C)cc([C@@H]2CCCN2Cc2ccc(Oc3ccc(C(N)=O)cc3F)cc2)c1` [ATICAPRANT], the Ki worked out at 0.000949 µM in assay [1] and 0.0227 µM on Mu-type opioid receptor [10]. Moreover, the Kb amounted to 0.000813 µM in assay [3], 0.0174 µM on Mu-type opioid receptor [4] and 0.11 µM in assay [12]. Moreover, the outcome (in assay [5]; in [9]; at Mu-type opioid receptor [11]) was inactive. Also, the Ratio Ki with CHO [6] was found to be 24; in the assay with HEK293 [13], 175. Further, the Ratio was determined as 21 in the assay on CHO [7] and 135 in the assay with HEK293 [8].

For the molecule `CC(C)[C@@H](CN1CC[C@@](C)(c2cccc(O)c2)[C@@H](C)C1)NC(=O)[C@H]1Cc2ccc(O)cc2CN1`, the outcome (in assay [5]; in [9]; on Mu-type opioid receptor [11]) was inactive.

For `NC(=O)c1ccc(Oc2ccc(CN3CCC[C@@H]3c3cccnc3)cc2)c(Cl)c1`, the results for the Ki (in assay [1]; in assay [2]; at Mu-type opioid receptor [10]) were 0.0449 µM, > 0.5 µM and > 0.5 µM, respectively. For the same molecule, the result (in assay [5]; in assay [9]; on Mu-type opioid receptor [11]) was inactive. The Ratio Ki in the assay on CHO [6] and in the assay on HEK293 [13] was > 11 in each case.
